# Reference: ChEMBL document CHEMBL1955756, “Design and synthesis of novel sulfonamide-containing bradykinin hB(2) receptor antagonists. Synthesis and structure-relationships of α,α-tetrahydropyranylglycine” (Bioorg Med Chem, 2012)
# pKi: −log10 of the molar value. The source made the active and inactive calls. No cut-off for these calls is given here.
# Experiments:
# [1] = biological target: T1, B1 bradykinin receptor (Homo sapiens, UniProt P46663); assay: Displacement of [3H][desArg9]Lys-Bradykinin from human bradykinin B1 receptor expressed in CHO cells; format: cell-based
# T1 sequence (P46663 whole entry): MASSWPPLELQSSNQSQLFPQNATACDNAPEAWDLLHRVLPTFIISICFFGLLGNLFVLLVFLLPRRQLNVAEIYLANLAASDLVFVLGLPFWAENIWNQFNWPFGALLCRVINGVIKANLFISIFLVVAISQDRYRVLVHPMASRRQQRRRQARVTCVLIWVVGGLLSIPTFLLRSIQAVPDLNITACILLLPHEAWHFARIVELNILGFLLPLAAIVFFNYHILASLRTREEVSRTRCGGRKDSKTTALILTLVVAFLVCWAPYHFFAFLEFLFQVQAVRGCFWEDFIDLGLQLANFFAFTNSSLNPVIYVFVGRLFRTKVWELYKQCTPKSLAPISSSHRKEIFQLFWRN
# [2] = system: Cavia porcellus; assay: Inhibition of bradykinin-induced bronchoconstriction in anesthetized Dunkin-Hartley guinea pig at […], it 5 mins prior bradykinin-induction for every 30 mins up to 210 mins; format: functional, organism-based
# Summary of the method: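 Anaesthetized male Dunkin Hartley guinea pigs, 350–400 g. Compound given intratracheally, then repeated iv BK challenges (10 nmol/kg) with bronchoconstriction recorded.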
# [3] = biological target: T2, B2 bradykinin receptor (Homo sapiens, UniProt P30411); assay: Antagonist activity at human bradykinin B2 receptor expressed in dhfr-deficient CHO cells assessed as inhibition of bradykinin-induced inositol monophosphate accumulation preincubated for 15 mins prior bradykinin induction measured after 40 mins by liquid scintillation spectrometry; format: functional, cell-based; settings: read-out: pA2 (converted)
# T2 sequence (P30411 whole entry): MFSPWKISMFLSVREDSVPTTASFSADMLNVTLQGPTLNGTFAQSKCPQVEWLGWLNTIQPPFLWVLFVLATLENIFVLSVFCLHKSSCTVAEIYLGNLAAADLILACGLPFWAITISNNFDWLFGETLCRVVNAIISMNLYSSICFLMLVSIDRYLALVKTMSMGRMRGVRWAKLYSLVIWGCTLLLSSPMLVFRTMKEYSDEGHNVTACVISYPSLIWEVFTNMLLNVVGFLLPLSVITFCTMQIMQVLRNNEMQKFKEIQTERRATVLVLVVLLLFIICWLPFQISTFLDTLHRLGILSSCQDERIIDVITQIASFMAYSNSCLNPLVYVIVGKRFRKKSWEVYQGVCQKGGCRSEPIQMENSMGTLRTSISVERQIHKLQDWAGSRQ
# Summary of the method: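 CHOdhfr-/hB2R cells (1.8×10^5/well) plated overnight at 37 °C, labelled 24 h with myo-[3H]inositol (1 uCi/well). Antagonist pre-incubation 15 min, then BK 1×10^-11 to 1×10^-5 M for 40 min at 37 °C in Hepes pH 7.4 buffer with 25 mM LiCl. IP1 radioactivity by liquid scintillation. Agonist curves fitted for EC50; pA2 = log(CR−1) − log[antagonist].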
# [4] = biological target: T2, B2 bradykinin receptor; assay: Displacement of [3H]-Bradykinin from human bradykinin B2 receptor expressed in CHO cells membrane after 60 mins by scintillation counting; format: cell membranes
# [5] = biological target: T3, B2 bradykinin receptor (Homo sapiens) (UniProt P30411); assay: (§1) Reversible antagonist activity at human bradykinin B2 receptor expressed in dhfr-deficient CHO cells assessed as inhibition of bradykinin-induced inositol monophosphate accumulation at 100 nM preincubated for 15 mins prior bradykinin induction measured after 15 mins washout by liquid scintillation spectrometry; format: functional, cell-based
# T3 sequence (whole entry): T2 sequence (P30411 whole entry)
# Summary of the method: (§2)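 Washout in the IP accumulation assay in CHO/hB2R cells: antagonist (3 µM or 100 nM) pre-incubated 15 min, with medium then fully replaced every 15 min in washed cells. BK (2 nM) added and the reaction stopped after one hour; IP formed quantified. Expressed as % inhibition of time-matched BK responses in vehicle-pre-incubated cells.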
# [6] = biological target: T3, B2 bradykinin receptor (Homo sapiens); assay: as §1, with “after 30” for “after 15”; format: functional, cell-based; summary of the method: as §2
# [7] = biological target: T3, B2 bradykinin receptor (Homo sapiens); assay: as §1, with “after 45” for “after 15”; format: functional, cell-based; summary of the method: as §2
SMILES,pKi [1],inhibition [2],Kb [3],pKi [4],inhibition [5],inhibition [6],inhibition [7]
Cc1cc(C)c2cccc(OCc3c(Cl)ccc(S(=O)(=O)NC4(C(=O)N5CCN(C(=O)[C@@H](N)CCC[N+](C)(C)C)CC5)CCOCC4)c3Cl)c2n1 [FASITIBANT],< 5.00,Active,–,–,–,–,–
Cc1cc(C)c2cccc(OCc3c(Cl)ccc(S(=O)(=O)NC4(C(=O)N5CCN(C(=O)CCCCN)CC5)CCOCC4)c3Cl)c2n1,< 5.00,–,0.479 nM,10.10,–,–,–
Cc1cc(C)c2cccc(OCc3c(Cl)ccc(S(=O)(=O)NC4(C(=O)N5CCN(C(=O)[C@@H](N)CCCN(C)C)CC5)CCOCC4)c3Cl)c2n1,< 5.00,–,0.123 nM,10.30,–,–,–
Cc1cc(C)c2cccc(OCc3c(Cl)ccc(S(=O)(=O)NC4(C(=O)N5CC[N+]6(CC5)CC[N+](C)(C)CC6)CCOCC4)c3Cl)c2n1,< 5.00,–,5.01 nM,9.60,–,–,–
Cc1cc(C)c2cccc(OCc3c(Cl)ccc(S(=O)(=O)NC4(C(=O)N5CCN(C(=O)[C@@H](N)CCCNC(=N)N)CC5)CCOCC4)c3Cl)c2n1,< 5.00,–,–,9.90,–,–,–
Cc1cc(C)c2cccc(OCc3c(Cl)ccc(S(=O)(=O)NC4(C(=O)N5CCC(CCC[N+](C)(C)C)CC5)CCOCC4)c3Cl)c2n1,< 5.00,–,1.58 nM,9.30,–,–,–
Cc1cc(C)c2cccc(OCc3c(Cl)ccc(S(=O)(=O)NC4(C(=O)N5CCN(C(=O)CCCCCC[N+](C)(C)C)CC5)CCOCC4)c3Cl)c2n1,< 5.00,–,1.26 nM,9.70,–,–,–
Cc1cc(C)c2cccc(OCc3c(Cl)ccc(S(=O)(=O)NC4(C(=O)N5CCC(C[N+](C)(C)C)CC5)CCOCC4)c3Cl)c2n1,< 5.00,–,5.01 nM,9.40,–,–,–
Cc1cc(C)c2cccc(OCc3c(Cl)ccc(S(=O)(=O)NC4(C(=O)N5CC[N+](C)(CCCCCC[N+](C)(C)C)CC5)CCOCC4)c3Cl)c2n1,< 5.00,–,3.16 nM,10.40,–,–,–
Cc1cc(C)c2cccc(OCc3c(Cl)ccc(S(=O)(=O)NC4(C(=O)N5CCN(C(=O)[C@@H](N)CCCN)CC5)CCOCC4)c3Cl)c2n1,< 5.00,–,0.724 nM,10.30,–,–,–
Cc1cc(C)c2cccc(OCc3c(Cl)ccc(S(=O)(=O)NC4(C(=O)N5CC[N+]6(CCCC6)CC5)CCOCC4)c3Cl)c2n1,< 5.00,–,3.16 nM,9.20,–,–,–
Cc1cc(C)c2cccc(OCc3c(Cl)ccc(S(=O)(=O)NC4(C(=O)N5CCC(CC[N+](C)(C)C)CC5)CCOCC4)c3Cl)c2n1,< 5.00,–,3.98 nM,9.10,–,–,–
Cc1cc(C)c2cccc(OCc3c(Cl)ccc(S(=O)(=O)NC4(C(=O)N5CC[N+]6(CCCCC6)CC5)CCOCC4)c3Cl)c2n1,< 5.00,–,2.63 nM,9.40,72%,9%,-0%
Cc1cc(C)c2cccc(OCc3c(Cl)ccc(S(=O)(=O)NC4(C(=O)N5CCN(C(=O)CCCCN(C)C)CC5)CCOCC4)c3Cl)c2n1,< 5.00,–,0.437 nM,10.00,–,–,–
Cc1cc(C)c2cccc(OCc3c(Cl)ccc(S(=O)(=O)NC4(C(=O)N5CCN(CC[N+](C)(C)C)CC5)CCOCC4)c3Cl)c2n1,< 5.00,–,–,9.10,–,–,–
Cc1cc(C)c2cccc(OCc3c(Cl)ccc(S(=O)(=O)NC4(C(=O)N5CCN(C(=O)CCCCC[N+](C)(C)C)CC5)CCOCC4)c3Cl)c2n1,< 5.00,–,0.794 nM,9.90,–,–,–
